Measurements collected from several papers.
Protocols differ between the studies behind these lines.
Observed: cell growth or viability

Compound	cell line	assay	conditions	endpoint	result
CC(=O)c1nn(-c2ccccc2Cl)/c(=N/N=C(\C)c2ccc(NC(=O)c3ccccc3)cc2)s1	MCF7	MTT	1.25 µM	viability	6.34%
COc1cc2c3c(n(CCCNCCO)c(=O)c2cc1OC)-c1nc2c(cc1C3=O)OCO2	THP-1	MTS	72 h	IC50	300 nM
O=C(Nc1ccc(Oc2nnc(-c3ccc(Cl)cc3)c3ccccc23)cc1)c1cccc([N+](=O)[O-])c1	MCF7	MTT	0.312 µM	cell death	83%
CCOC(=O)c1nn(-c2cccc(Cl)c2)/c(=N/N=C(\C)c2ccc(NC(=O)c3ccccc3)cc2)s1	MCF7	MTT	10 µM	viability	2.41%
C[C@@H]1CC[C@@H]([C@@](O)(CNCc2cccc3ccccc23)COCc2ccccc2)[C@H](OCc2ccccc2)C1	MCF7	MTT	30 µM, 72 h	inhibition	90.7%
CCOC(=O)c1nn(-c2cccc(Cl)c2)/c(=N/N=C(\C)c2ccc(NC(=O)c3ccc(Cl)cc3)cc2)s1	MCF7	MTT	5 µM	viability	3.67%
C[C@@H]1CC[C@@H]([C@](O)(CNCc2ccccc2)COCc2ccccc2)[C@H](OCc2ccccc2)C1	MCF7	MTT	10 µM, 72 h	inhibition	84.1%
CC1(C)CCC2(CC1)N[C@@H](C(=O)N[C@@H]1CC[C@@H](C(N)=O)OC1)[C@H](c1ccnc(Cl)c1F)[C@]21C(=O)Nc2cc(Cl)ccc21	SJSA-1	resazurin	72 h	IC50	115 nM
CC(=NNC(=O)c1ccc(N)cc1)c1ccc(Nc2nnc(-c3ccc(Cl)cc3)c3ccccc23)cc1	MCF7	MTT	1.25 µM	cell death	85.9%
COc1cc2c3c(n(CCCn4ccnc4)c(=O)c2cc1OC)-c1nc2c(cc1C3=O)OCO2	AMO1	MTS	72 h	IC50	804 nM
C[C@@H]1CC[C@@H]([C@@](O)(CNCc2ccccc2)COCc2ccc(F)cc2)[C@H](OCc2ccc(F)cc2)C1	MCF7	MTT	30 µM, 72 h	inhibition	100%
Cc1noc2c1-c1ccccc1C(c1ccc(Cl)cc1)=N[C@H]2CC(N)=O	THP-1	ATP luminescence	72 h	IC50	377 nM
COc1ccccc1CNC[C@@](C)(O)[C@@H]1CC[C@@H](C)C[C@H]1OCc1ccccc1	MCF7	MTT	30 µM, 72 h	inhibition	98.1%
C=C(F)C(=O)N1CCN(c2nc(OC[C@@H]3CCCN3C)nc3c2CCN(c2cccc4cccc(Cl)c24)C3)C[C@@H]1CC#N	SW-620	ATP luminescence	3D culture	IC50	> 1000 nM
CC(=NNC(=O)c1ccccc1O)c1ccc(Nc2nnc(-c3ccc(Cl)cc3)c3ccccc23)cc1	MCF7	MTT	1.25 µM, 24 h	viability	90.3%
C[C@@H]1CC[C@@H]([C@](C)(O)CNCc2ccc(F)cc2)[C@H](OCc2ccccc2)C1	MCF7	MTT	30 µM, 72 h	inhibition	73.8%

Compound	cell line	assay	conditions	endpoint	result
Cc1c(C(=O)O)ccc2c3n(nc12)[C@@H]1[C@H](C3)N(CC2CC2)[C@@]2(C(=O)Nc3cc(Cl)ccc32)[C@H]1c1cccc(Cl)c1F	A204			GI50	0.28 nM
C[C@@H]1CC[C@@H]([C@](C)(O)CNCc2cccc(F)c2)[C@H](OCc2ccccc2)C1	MCF7	MTT	30 µM, 72 h	inhibition	95.6%
CC(=O)Nc1ccc(Oc2nnc(-c3ccc(Cl)cc3)c3ccccc23)cc1	MCF7	MTT	2.5 µM	cell death	94.2%
CC(=O)Nc1ccc(/C(C)=N/N=c2\sc(C(C)=O)nn2-c2ccc(C)cc2)cc1	MCF7	MTT	5 µM	viability	21.2%
CC(=NNC(=O)c1ccncc1)c1ccc(Nc2nnc(-c3ccc(Cl)cc3)c3ccccc23)cc1	MCF7	MTT	2.5 µM	cell death	94.4%
C=CC(=O)NC1CCN(c2ncc3ncnc(Nc4ccc(Oc5ccc6c(c5)ncn6C)c(C)c4)c3n2)CC1	NCI-H441			EC50	693 nM
CC(=NNC(=O)c1ccccc1Br)c1ccc(Nc2nnc(-c3ccc(Cl)cc3)c3ccccc23)cc1	MCF7	MTT	1.25 µM, 24 h	viability	31.3%
COc1cc2c3c(n(CCCNC(C)C)c(=O)c2cc1OC)-c1nc2c(cc1C3=O)OCO2	AMO1	MTS	72 h	IC50	317 nM
CCN1[C@@H](C(=O)NC23CCC(C(=O)O)(CC2)CC3)[C@H](c2cccc(Cl)c2F)[C@]2(C(=O)Nc3cc(Cl)ccc32)C12CCCCC2	SJSA-1	resazurin	72 h	IC50	106 nM
C[C@@H]1CC[C@@H]([C@](C)(O)Cn2cnc3ccccc32)[C@H](OCc2ccccc2)C1	MCF7	MTT	30 µM, 72 h	inhibition	98.3%
O=C(C=Cc1ccccc1)Nc1ccc(Oc2nnc(-c3ccc(Cl)cc3)c3ccccc23)cc1	MCF7	MTT	10 µM	cell death	91.9%
O=C(NO)c1ccc(CNc2nc3cccc(-c4ccc5c(c4)OCO5)n3n2)cc1	SW-620	SRB		GI50	450 nM
CCNCCCn1c2c(c3cc(OC)c(OC)cc3c1=O)C(=O)c1cc3c(nc1-2)OCO3	AMO1	MTS	72 h	IC50	184 nM
CC(=NNC(N)=S)c1ccc(Nc2nnc(-c3ccc(Cl)cc3)c3ccccc23)cc1	MCF7	MTT	1.25 µM	cell death	94.5%
COc1cc2c3c(n(CCCN4CCOCC4)c(=O)c2cc1OC)-c1nc2c(cc1C3=O)OCO2	THP-1	MTS	72 h	IC50	1320 nM
CC(=O)c1nn(-c2ccc(C)cc2)/c(=N/N=C(\C)c2ccc(NC(=O)c3ccccc3)cc2)s1	MCF7	MTT	1.25 µM	viability	5.3%
